Where “and” joins values, the source holds several entries; their conditions need not be identical. Equal entries are not always repeated.
System: HEK-293T
Assay: Multiplex assay against HEK293T
Assay type: toxicity, cell-based
Conditions: human, number of replicates 2
How it was run: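 Values for tubulin, mitochondrial-mass and membrane-permeability phenotypes are per cents of cells with healthy nuclei. These cells were identified by CellPathfinder machine-learning gating of live cells that had been stained at seeding with Hoechst33342, BioTracker Green Microtubule Cytoskeleton Dye, MitoTracker Red and Annexin V Alexa Fluor 680 and imaged on a CQ1 microscope at 37°C and 5% CO2 after compound addition. The gating first set Hoechst high-intensity objects apart from normal cells, then split normal cells into healthy, pyknosed or fragmented nuclei, and pyknosed cells into mitotic or apoptotic.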

[1] = 12 h, 1 µM, compound concentration 1 uM
[2] = 12 h, 10 µM, compound concentration 10 uM
[3] = 24 h, 1 µM, compound concentration 1 uM
[4] = 24 h, 10 µM, compound concentration 10 uM
[5] = 48 h, 1 µM, compound concentration 1 uM
[6] = 48 h, 10 µM, compound concentration 10 uM

In the case of C[C@@H](Oc1cc(-n2cnc3ccc(OC4CCN(C)CC4)cc32)sc1C(N)=O)c1ccccc1Cl [GSK-579289A], the “Population Apoptotic (%)” value [1] is reported as 49% and 50%, the “Population Fragmented Nuclei (%)” value [1] is reported as 4% and 2% and the “Population Healthy Nuclei (%)” value [1] is reported as 79% and 81%. The “Population Hoechst High Intensity Objects (%)” value [1] was 7% and 8%, the “Population Membrane Permeable-Phenotype (%)” value [1] was 8% and 3% and the “Population Mitochondria Different-Phenotype (%)” value [1] was 27% and 24%. For the same compound, the “Population Mitotic Cells (%)” value [1] was 50%, the “Population Normal (%)” value [1] was 93% and 91% and the “Population Pyknosed Nuclei (%)” value [1] was 16%. For the same compound, the “Population Tubulin-Different-Phenotype (%)” value [1] was 88% and 90%, the “Total Cell Count” value [1] was 686 and 707 and the “Population Apoptotic (%)” value [2] was 72% and 75%. For the same compound, the “Population Fragmented Nuclei (%)” value [2] was 2% and 1%, the “Population Healthy Nuclei (%)” value [2] was 79% and 84% and the “Population Hoechst High Intensity Objects (%)” value [2] was 19% and 10%. The “Population Membrane Permeable-Phenotype (%)” value [2] was 7% and 3%, the “Population Mitochondria Different-Phenotype (%)” value [2] was 69% and 73% and the “Population Mitotic Cells (%)” value [2] was 27% and 25%. The “Population Normal (%)” value [2] was 80% and 89%, the “Population Pyknosed Nuclei (%)” value [2] was 17% and 13% and the “Population Tubulin-Different-Phenotype (%)” value [2] was 82% and 85%. For the same compound, the “Total Cell Count” value [2] was 381 and 356, the “Population Apoptotic (%)” value [3] was 41% and 65% and the “Population Fragmented Nuclei (%)” value [3] was 1% and 3%. For the same compound, the “Population Healthy Nuclei (%)” value [3] was 75%, the “Population Hoechst High Intensity Objects (%)” value [3] was 8% and 7% and the “Population Membrane Permeable-Phenotype (%)” value [3] was 2% and 0%. For the same compound, the “Population Mitochondria Different-Phenotype (%)” value [3] was 55% and 62%, the “Population Mitotic Cells (%)” value [3] was 58% and 34% and the “Population Normal (%)” value [3] was 91% and 92%. The “Population Pyknosed Nuclei (%)” value [3] was 22% and 21%, the “Population Tubulin-Different-Phenotype (%)” value [3] was 93% and 95% and the “Total Cell Count” value [3] was 585 and 584. For the same compound, the “Population Apoptotic (%)” value [4] was 78% and 69%, the “Population Fragmented Nuclei (%)” value [4] was 7% and 6% and the “Population Healthy Nuclei (%)” value [4] was 75% and 79%. The “Population Hoechst High Intensity Objects (%)” value [4] was 23% and 16%, the “Population Membrane Permeable-Phenotype (%)” value [4] was 1% and the “Population Mitochondria Different-Phenotype (%)” value [4] was 88% and 75%. The “Population Mitotic Cells (%)” value [4] was 21% and 30%, the “Population Normal (%)” value [4] was 76% and 84% and the “Population Pyknosed Nuclei (%)” value [4] was 16% and 14%. The “Population Tubulin-Different-Phenotype (%)” value [4] was 66% and 80%, the “Total Cell Count” value [4] was 362 and 350 and the “Population Apoptotic (%)” value [5] was 68% and 63%. The “Population Fragmented Nuclei (%)” value [5] was 3% and 4%, the “Population Healthy Nuclei (%)” value [5] was 85% and 83% and the “Population Hoechst High Intensity Objects (%)” value [5] was 6% and 13%. The “Population Membrane Permeable-Phenotype (%)” value [5] was 1% and 0%, the “Population Mitochondria Different-Phenotype (%)” value [5] was 67% and the “Population Mitotic Cells (%)” value [5] was 31% and 36%. For the same compound, the “Population Normal (%)” value [5] was 93% and 86%, the “Population Pyknosed Nuclei (%)” value [5] was 10% and 11% and the “Population Tubulin-Different-Phenotype (%)” value [5] was 89% and 90%. For the same compound, the “Total Cell Count” value [5] was 471 and 559, the “Population Apoptotic (%)” value [6] was 67% and 73% and the “Population Fragmented Nuclei (%)” value [6] was 12% and 11%. For the same compound, the “Population Healthy Nuclei (%)” value [6] was 61% and 68%, the “Population Hoechst High Intensity Objects (%)” value [6] was 20% and 22% and the “Population Membrane Permeable-Phenotype (%)” value [6] was 4% and 3%. For the same compound, the “Population Mitochondria Different-Phenotype (%)” value [6] was 78% and 68%, the “Population Mitotic Cells (%)” value [6] was 32% and 26% and the “Population Normal (%)” value [6] was 79% and 77%. The “Population Pyknosed Nuclei (%)” value [6] was 26% and 19%, the “Population Tubulin-Different-Phenotype (%)” value [6] was 55% and 65% and the “Total Cell Count” value [6] was 453 and 440.
In the case of C=CC(=O)Nc1ccc2[nH]c(=O)n(C3CCN(Cc4ccc(-c5ccc6c(c5)NC(=O)CO6)cc4)CC3)c2c1 [RL2578], the “Population Apoptotic (%)” value [1] is reported as 38% and 52%, the “Population Fragmented Nuclei (%)” value [1] is reported as 3% and the “Population Healthy Nuclei (%)” value [1] is reported as 85%. The “Population Hoechst High Intensity Objects (%)” value [1] was 8% and 6%, the “Population Membrane Permeable-Phenotype (%)” value [1] was 4% and 5% and the “Population Mitochondria Different-Phenotype (%)” value [1] was 17%. The “Population Mitotic Cells (%)” value [1] was 61% and 47%, the “Population Normal (%)” value [1] was 91% and 93% and the “Population Pyknosed Nuclei (%)” value [1] was 10% and 11%. For the same compound, the “Population Tubulin-Different-Phenotype (%)” value [1] was 66% and 57%, the “Total Cell Count” value [1] was 749 and 364 and the “Population Apoptotic (%)” value [2] was 39% and 60%. The “Population Fragmented Nuclei (%)” value [2] was 2% and 1%, the “Population Healthy Nuclei (%)” value [2] was 92% and 89% and the “Population Hoechst High Intensity Objects (%)” value [2] was 6% and 10%. The “Population Membrane Permeable-Phenotype (%)” value [2] was 10% and 6%, the “Population Mitochondria Different-Phenotype (%)” value [2] was 39% and the “Population Mitotic Cells (%)” value [2] was 60% and 40%. For the same compound, the “Population Normal (%)” value [2] was 93% and 89%, the “Population Pyknosed Nuclei (%)” value [2] was 4% and 8% and the “Population Tubulin-Different-Phenotype (%)” value [2] was 97% and 96%. The “Total Cell Count” value [2] was 579 and 597, the “Population Apoptotic (%)” value [3] was 44% and 59% and the “Population Fragmented Nuclei (%)” value [3] was 6% and 4%. For the same compound, the “Population Healthy Nuclei (%)” value [3] was 86% and 88%, the “Population Hoechst High Intensity Objects (%)” value [3] was 4% and the “Population Membrane Permeable-Phenotype (%)” value [3] was 4% and 3%. For the same compound, the “Population Mitochondria Different-Phenotype (%)” value [3] was 7% and 9%, the “Population Mitotic Cells (%)” value [3] was 56% and 40% and the “Population Normal (%)” value [3] was 95%. The “Population Pyknosed Nuclei (%)” value [3] was 6% and 7%, the “Population Tubulin-Different-Phenotype (%)” value [3] was 42% and 38% and the “Total Cell Count” value [3] was 1138 and 534. The “Population Apoptotic (%)” value [4] was 53% and 81%, the “Population Fragmented Nuclei (%)” value [4] was 3% and 4% and the “Population Healthy Nuclei (%)” value [4] was 93% and 90%. The “Population Hoechst High Intensity Objects (%)” value [4] was 8% and 9%, the “Population Membrane Permeable-Phenotype (%)” value [4] was 5% and 2% and the “Population Mitochondria Different-Phenotype (%)” value [4] was 35% and 46%. For the same compound, the “Population Mitotic Cells (%)” value [4] was 46% and 18%, the “Population Normal (%)” value [4] was 91% and 90% and the “Population Pyknosed Nuclei (%)” value [4] was 2% and 4%. The “Population Tubulin-Different-Phenotype (%)” value [4] was 90% and 94%, the “Total Cell Count” value [4] was 626 and 621 and the “Population Apoptotic (%)” value [5] was 16% and 19%. For the same compound, the “Population Fragmented Nuclei (%)” value [5] was 15% and 13%, the “Population Healthy Nuclei (%)” value [5] was 81% and 82% and the “Population Hoechst High Intensity Objects (%)” value [5] was 8% and 7%. The “Population Membrane Permeable-Phenotype (%)” value [5] was 6% and 4%, the “Population Mitochondria Different-Phenotype (%)” value [5] was 0% and 2% and the “Population Mitotic Cells (%)” value [5] was 83% and 80%. The “Population Normal (%)” value [5] was 91% and 92%, the “Population Pyknosed Nuclei (%)” value [5] was 2% and 3% and the “Population Tubulin-Different-Phenotype (%)” value [5] was 18% and 21%. For the same compound, the “Total Cell Count” value [5] was 2736 and 1194, the “Population Apoptotic (%)” value [6] was 32% and 60% and the “Population Fragmented Nuclei (%)” value [6] was 11% and 7%. The “Population Healthy Nuclei (%)” value [6] was 84% and 86%, the “Population Hoechst High Intensity Objects (%)” value [6] was 13% and the “Population Membrane Permeable-Phenotype (%)” value [6] was 3% and 1%. For the same compound, the “Population Mitochondria Different-Phenotype (%)” value [6] was 15% and 25%, the “Population Mitotic Cells (%)” value [6] was 67% and 40% and the “Population Normal (%)” value [6] was 86%. The “Population Pyknosed Nuclei (%)” value [6] was 4% and 6%, the “Population Tubulin-Different-Phenotype (%)” value [6] was 71% and 82% and the “Total Cell Count” value [6] was 795 and 718.

Reference: ChEMBL document CHEMBL5303300, “EUbOPEN Chemogenomics Library - Multiplex” (2023)
